Laboratory results published in PubChem BioAssay AID651740 (Broad Institute, 2012).
Among all 5,600 compounds or so, about 1,200 (21%) were called active. Not shown: some 3% with an inconclusive outcome.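 How the source made its calls: active means mean inhibition above about 95%, with at least 55% of replicates also reaching it (limit read from the data); inconclusive means meets just one of the two conditions; inactive means meets neither condition.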 A selection follows.

Assay: inhibitors of intracellular T. cruzi replication, confirmation, NIH3T3 host cells, beta-gal parasites, cherry-pick, set 2 (AID 651740);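 further: plate controls were neutral control median for no effect and positive control median for full effect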
Conditions: T. cruzi beta-gal in NIH3T3, GalScreen luminescence, 90 h; at 2.09 µM; stronger effect = higher value
In short: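 Material: mouse NIH/3T3 fibroblasts infected with beta-galactosidase T. cruzi Tulahuen C4; medium: DMEM plus 2% fetal bovine serum, 1% PSG; dosing: single point, 100 nL compound in DMSO pinned per well; times: ≥90 h infection with compound, 60 min read delay; signal: GalScreen lysis and luminescent beta-gal signal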
In the case of `CC(C)NC(=O)Nc1ccc2c(c1)C(=O)N([C@H](C)CO)C[C@H](C)[C@H](CN(C)C(=O)Nc1ccc(C(F)(F)F)cc1)OCCCC[C@@H](C)O2`, the inhibition is reported as 94% (inactive). In the case of `Cc1ccc(S(=O)(=O)N(C)C[C@H]2OCCCC[C@H](C)Oc3ccc(NC(=O)Cc4ccccc4)cc3C(=O)N([C@@H](C)CO)C[C@@H]2C)cc1`, the inhibition is reported as 95% (inactive). In the case of `CC(=O)NC[C@@H]1[C@@H](c2ccc(-c3ccccc3F)cc2)[C@@H](CO)N1C(=O)C1CC1`, the inhibition is reported as 14.2% (inactive). With `N#C[C@@H]1[C@@H](c2ccc(/C=C/c3ccccc3)cc2)[C@@H](CO)N1C(=O)C1CC1` the inhibition was 68.6% (inactive). For `COc1ccccc1NC(=O)N1CCCCN2[C@H](C1)[C@H](c1ccc(-c3ccccc3)cc1)[C@@H]2CO`, the inhibition was 65% (inactive). With `CC(C)CC#Cc1cnc2c(c1)C(=O)N([C@@H](C)CO)C[C@@H](C)[C@H](CN(C)C(=O)Cc1ccncc1)O2` the inhibition was 29.7% (inactive). For `C[C@H](O)C#Cc1ccc([C@H]2[C@H]3CN(S(=O)(=O)Cc4ccccc4)CCCCN3[C@H]2CO)cc1`, the inhibition was 11.7% (inactive). For `CC(C)CC#Cc1ccc2c(c1)O[C@H](CN(C)Cc1ccncc1)[C@H](C)CN([C@H](C)CO)S2(=O)=O`, the inhibition was 89.4% (inactive). In the case of `O=C(C[C@@H]1C[C@@H]2c3cc(NC(=O)c4ccc5c(c4)OCO5)ccc3O[C@@H]2[C@@H](CO)O1)NCc1ccc(Cl)cc1`, the inhibition is reported as -3.27% (inactive). For `O=C(CN1CCOCC1)N1CCCCN2[C@H](CO)[C@H](c3ccc(-c4ccccc4)cc3)[C@@H]2C1`, the inhibition was 49.3% (inactive). For `C[C@@H](O)C#Cc1ccc([C@@H]2[C@H](CO)N3CCCCN(S(=O)(=O)c4ccccc4)C[C@@H]23)cc1`, the inhibition was 12% (inactive). For `Cc1ccccc1-c1ccc([C@H]2[C@H]3CN(S(=O)(=O)c4ccc(F)cc4)CCCCN3[C@H]2CO)cc1`, the inhibition was 93.8% (inactive). In the case of `C[C@H]1CN([C@@H](C)CO)C(=O)Cc2cc(NC(=O)Cc3cn(C)c4ccccc34)ccc2O[C@@H]1CN(C)Cc1ccc(C(F)(F)F)cc1`, the inhibition is reported as 43.7% (inactive). With `CCCC#Cc1ccc([C@@H]2[C@@H](C#N)N(C(=O)C3CCCC3)[C@@H]2CO)cc1` the inhibition was 73.2% (inactive). For `C[C@@H]1CCCCO[C@H](CN(C)Cc2ccccc2)[C@@H](C)CN([C@@H](C)CO)C(=O)c2cc(NC(=O)Nc3ccc(F)cc3)ccc2O1`, the inhibition was 103% (active). For `CN1C(=O)c2cc(NC(=O)c3cnccn3)ccc2OC[C@@H]2O[C@H](CC(=O)N[C@@H]3CCN(Cc4ccccc4)C3)CC[C@@H]21`, the inhibition was 93.2% (inactive). For `CCS(=O)(=O)N1CCCCN2[C@@H](CO)[C@@H](c3ccc(-c4ccccc4)cc3)[C@@H]2C1`, the inhibition was 27.5% (inactive). In the case of `COc1ccc(S(=O)(=O)Nc2ccc3c(c2)C(=O)N([C@@H](C)CO)C[C@H](C)[C@@H](CN(C)Cc2ccc(C(F)(F)F)cc2)O3)cc1`, the inhibition is reported as 58.4% (inactive). With `C[C@H](CO)N1C[C@H](C)[C@@H](CN(C)S(=O)(=O)c2ccccc2F)Oc2ncc(C#Cc3ccccc3F)cc2C1=O` the inhibition was 93.7% (inactive). With `CCCC#Cc1ccc2c(c1)O[C@H](CN(C)C(=O)CC)[C@@H](C)CN([C@H](C)CO)S2(=O)=O` the inhibition was 38.5% (inactive). In the case of `C/C=C/c1ccc([C@H]2[C@@H](CNC(C)C)N(c3nc(CC)cs3)[C@H]2CO)cc1`, the inhibition is reported as 89.5% (inactive). For `C[C@@H]1CCCCO[C@H](CN(C)C(=O)Nc2ccc(C(F)(F)F)cc2)[C@H](C)CN([C@H](C)CO)C(=O)c2cc(NC(=O)Nc3ccc(C(F)(F)F)cc3)ccc2O1`, the inhibition was 115% (active). With `C[C@@H]1CN([C@H](C)CO)S(=O)(=O)c2ccc(-c3cccc(F)c3)cc2O[C@H]1CN(C)S(=O)(=O)c1ccc(F)cc1` the inhibition was 74.9% (inactive). For `C[C@H](CO)N1C[C@H](C)[C@@H](CN(C)Cc2ccc(C(F)(F)F)cc2)OCCCC[C@H](C)Oc2ccc(NC(=O)C3CCCCC3)cc2C1=O`, the inhibition was 106% (active). With `COc1ccc(NC(=O)Nc2ccc3c(c2)C(=O)N([C@H](C)CO)C[C@H](C)[C@H](CN(C)S(=O)(=O)c2ccc(Cl)cc2)OCCCC[C@H](C)O3)cc1` the inhibition was 107% (active). For `COc1ccc(S(=O)(=O)N(C)C[C@H]2Oc3c(NC(=O)Nc4cccc5ccccc45)cccc3C(=O)N([C@@H](C)CO)C[C@H]2C)cc1`, the inhibition was 90.2% (inactive). With `O=C(CN1CCOCC1)N1CCCCN2[C@@H](CO)[C@H](c3ccc(/C=C/c4ccccc4)cc3)[C@@H]2C1` the inhibition was 25.9% (inactive). With `C[C@@H]1CN([C@@H](C)CO)C(=O)c2cc(C#CC3CCCCC3)cnc2O[C@H]1CN(C)S(=O)(=O)c1ccccc1` the inhibition was 85.8% (inactive). With `COc1ccc(NC(=O)N2CC[C@@H]3[C@@H](CO)N(C)c4ccc(-c5cccc(F)c5)cc4[C@@H]32)cc1` the inhibition was 106% (active). For `COc1ccccc1C#Cc1ccc([C@@H]2[C@H](CO)N3CCCCN(C(=O)C4CCCC4)C[C@@H]23)cc1`, the inhibition was 98.1% (active). For `OC[C@@H]1[C@H](c2ccc(C#CC3(O)CCCC3)cc2)[C@H]2CN(Cc3cncnc3)CCCCN12`, the inhibition was 79.8% (inactive). In the case of `COc1ccc(S(=O)(=O)N2CCCCN3[C@H](C2)[C@H](c2ccc(C#CCC(C)C)cc2)[C@@H]3CO)cc1`, the inhibition is reported as 109% (active). With `Cc1noc(C)c1S(=O)(=O)Nc1ccc2c(c1)C(=O)N([C@@H](C)CO)C[C@@H](C)[C@H](CN(C)S(=O)(=O)c1ccc(Cl)cc1)OCCCC[C@H](C)O2` the inhibition was 62.5% (inactive). For `OC[C@@H]1[C@H](c2ccc(C#CC3CC3)cc2)[C@@H]2CN(CCC(F)(F)F)CCCCN12`, the inhibition was 78.6% (inactive). With `C[C@@H]1CCCCO[C@@H](CN(C)Cc2ccccc2)[C@H](C)CN([C@H](C)CO)C(=O)c2cc(NC(=O)Nc3cccc4ccccc34)ccc2O1` the inhibition was 110% (active). In the case of `COc1ccc(S(=O)(=O)Nc2ccc3c(c2)C(=O)N([C@H](C)CO)C[C@H](C)[C@H](CN(C)Cc2ccc(C(F)(F)F)cc2)O3)cc1`, the inhibition is reported as 85.4% (inactive). In the case of `O=C(Nc1cc(Cl)cc(Cl)c1)N[C@H]1CC[C@@H](CCNS(=O)(=O)c2cccc(F)c2)O[C@H]1CO`, the inhibition is reported as 2.51% (inactive). In the case of `O=C(C1CCCC1)N1CCCCN2[C@@H](CO)[C@H](c3ccc(-c4cccc(F)c4)cc3)[C@@H]2C1`, the inhibition is reported as 78.2% (inactive). For `C[C@H](CO)N1C[C@H](C)[C@@H](CN(C)S(=O)(=O)c2ccc(F)cc2)Oc2cc(C3=CCCC3)ccc2S1(=O)=O`, the inhibition was 78.5% (inactive). For `Cc1ccc(-c2ccc3c(c2)O[C@H](CN(C)C)[C@@H](C)CN([C@H](C)CO)S3(=O)=O)cc1`, the inhibition was 41.9% (inactive). For `CCCC#Cc1ccc2c(c1)O[C@@H](CN(C)C(=O)c1ccccc1F)[C@H](C)CN([C@H](C)CO)S2(=O)=O`, the inhibition was 19.4% (inactive).
